Measurements taken from ChEMBL document CHEMBL1133004, “3-Alkylamino-4H-pyrido[2,3-e]-1,2,4-thiadiazine 1,1-dioxides structurally related to diazoxide and pinacidil as potassium channel openers acting on vascular smooth muscle cells: design, synthesis, and pharmacological evaluation” (2000).

Organism: Rattus norvegicus
Assay: Effect on contractile activity of 30 mM potassium-Depolarized rat aorta incubated in the presence of 10 uM Glibenclamide
Format: functional
Details: read-out: ED50 (the source's name)
Summary of the method: (§1)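 Endothelium-denuded aortic rings (3-4 mm) from fed Wistar rats (250-300 g), held at 1 g tension in Krebs-bicarbonate at 37 °C under O2/CO2 (95/5), isometric recording. After 60 min equilibration, contracted with 30 or 80 mM KCl as specified. At plateau, drug was added cumulatively to maximal relaxation or 1 mM. Glibenclamide (1 or 10 µM) was present throughout where stated. ED50 was read graphically as 50% inhibition of the KCl plateau.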

First: CC(N/C(=N\C#N)Nc1ccncc1)C(C)(C)C (stereo not given) [PINACIDIL ANHYDROUS]
Second: CC(NC1=NS(=O)(=O)c2cccnc2N1)C(C)(C)C (stereo not given)
The EC50 of the first is 2.5-fold lower: 42.5 µM for the first, 107 µM for the second. The first is the more potent here.

Going from `C[C@@H](NC1=NS(=O)(=O)c2cc(Cl)cnc2N1)C1CCCCC1` to `CC(C)C(C)NC1=NS(=O)(=O)c2cc(Cl)cnc2N1` (stereo not given), the EC50 rises from 8.6 µM to 45.1 µM (5.2-fold). The first is the more potent here.

First: CC(NC1=NS(=O)(=O)c2cc(Cl)cnc2N1)C(C)(C)C (stereo not given)
Second: CC1=Nc2ccc(Cl)cc2S(=O)(=O)N1 [DIAZOXIDE]
The EC50 of the first is 4.8-fold lower: 33.9 µM for the first, 163 µM for the second.

Organism: Rattus norvegicus
Assay: Concentration giving 50% relaxation of the 30 mM KCL-induced contraction of rat aorta rings
Format: functional
Details: read-out: ED50 (the source's name)
Summary of the method: as §1

Compared with `CC(N/C(=N\C#N)Nc1ccncc1)C(C)(C)C` (stereo not given) [PINACIDIL ANHYDROUS], `CC(NC1=NS(=O)(=O)c2cccnc2N1)C(C)(C)C` (stereo not given) is 15-fold higher in EC50: 0.5 µM for the first, 7.5 µM for the second.

First: C[C@@H](NC1=NS(=O)(=O)c2cc(Cl)cnc2N1)C1CCCCC1
Second: CC(C)C(C)NC1=NS(=O)(=O)c2cc(Cl)cnc2N1 (stereo not given)
The EC50 of the first is 3-fold lower: 3.5 µM for the first, 10.6 µM for the second. The first is the more potent here.

Compared with `CC(NC1=NS(=O)(=O)c2cc(Cl)cnc2N1)C(C)(C)C` (stereo not given), `CC1=Nc2ccc(Cl)cc2S(=O)(=O)N1` [DIAZOXIDE] is 8.4-fold higher in EC50: 2.3 µM for the first, 19.3 µM for the second.

Organism: Rattus norvegicus
Assay: Effect on contractile activity of 30 mM potassium-Depolarized rat aorta incubated in the presence of 1 uM Glibenclamide
Format: functional
Details: read-out: ED50 (the source's name)
Summary of the method: as §1

First: CC(N/C(=N\C#N)Nc1ccncc1)C(C)(C)C (stereo not given) [PINACIDIL ANHYDROUS]
Second: CC(NC1=NS(=O)(=O)c2cccnc2N1)C(C)(C)C (stereo not given)
The EC50 of the first is 6.3-fold lower: 10.4 µM for the first, 65.2 µM for the second. The first is the more potent here.

First: C[C@@H](NC1=NS(=O)(=O)c2cc(Cl)cnc2N1)C1CCCCC1
Second: CC(C)C(C)NC1=NS(=O)(=O)c2cc(Cl)cnc2N1 (stereo not given)
The EC50 of the first is 6.8-fold lower: 5 µM for the first, 34.1 µM for the second. The first is the more potent here.

Compared with `CC(NC1=NS(=O)(=O)c2cc(Cl)cnc2N1)C(C)(C)C` (stereo not given), `CC1=Nc2ccc(Cl)cc2S(=O)(=O)N1` [DIAZOXIDE] is 3.8-fold higher in EC50: 22.6 µM for the first, 85.8 µM for the second. The first is the more potent here.

Organism: Cavia porcellus
Assay: Inhibition of electrically stimulated contractions of guinea pig ileum segments.
Format: functional
Details: read-out: ED50 (the source's name)
Summary of the method: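 Ileum segments (4 cm, taken ≥10 cm from cecum) from adult guinea pigs (300-400 g), 1 g initial load, Krebs-bicarbonate at 37 °C, gassed 95% O2/5% CO2. Coaxial stimulation at 0.5-ms pulses, 0.1 Hz, 5-25 V, with isometric recording. Drug was added cumulatively to maximal effect and expressed as % of the 5-min pre-drug response. ED50 was assessed graphically.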

First: CC(N/C(=N\C#N)Nc1ccncc1)C(C)(C)C (stereo not given) [PINACIDIL ANHYDROUS]
Second: CC(NC1=NS(=O)(=O)c2cccnc2N1)C(C)(C)C (stereo not given)
The EC50 of the first is lower: 9.2 µM for the first, over 300 µM for the second.

Compared with `C[C@@H](NC1=NS(=O)(=O)c2cc(Cl)cnc2N1)C1CCCCC1`, `CC(C)C(C)NC1=NS(=O)(=O)c2cc(Cl)cnc2N1` (stereo not given) is higher in EC50: 13.6 µM for the first, over 300 µM for the second.

`CC(NC1=NS(=O)(=O)c2cc(Cl)cnc2N1)C(C)(C)C` (stereo not given) and `CC1=Nc2ccc(Cl)cc2S(=O)(=O)N1` [DIAZOXIDE] cannot be ordered by EC50: over 300 µM for the first, over 300 µM for the second.

Organism: Rattus norvegicus
Assay: Effect on Oxytocin-Induced contractions of rat uterus at concentrations 100 uM
Format: functional
Details: not given
Summary of the method: (§2)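 Uterine horns from fed Wistar rats (150-200 g) primed the day before with im diethylstilboestrol dipropionate (0.1 mL/100 g of 1 mg/mL oily solution). Horns were superfused with Tyrode at 37 °C under O2/CO2 (95/5). 20 mU oxytocin was injected at 10-min intervals until contractions (AUC) were constant, then repeated ≥3 times per drug concentration. Response is given as % of the drug-free oxytocin contraction.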

Work on `CC(NC1=NS(=O)(=O)c2cccnc2N1)C(C)(C)C` (stereo not given) yielded a Contraction of 57.5%.

Organism: Rattus norvegicus
Assay: Compound is evaluated for the effect on Oxytocin-Induced contractions of rat uterus at 100 uM
Format: functional
Details: not given
Summary of the method: as §2

Going from `CC(N/C(=N\C#N)Nc1ccncc1)C(C)(C)C` (stereo not given) [PINACIDIL ANHYDROUS] to `CC(NC1=NS(=O)(=O)c2cc(Cl)cnc2N1)C(C)(C)C` (stereo not given), the Contraction rises from 38.1% to 51%.

With `CC1=Nc2ccc(Cl)cc2S(=O)(=O)N1` [DIAZOXIDE] the Contraction was 67.7%.

Organism: Rattus norvegicus
Assay: Compound is evaluated for the effect on Oxytocin-Induced contractions of rat uterus at 10 uM
Format: functional
Details: not given
Summary of the method: as §2

Going from `CC(N/C(=N\C#N)Nc1ccncc1)C(C)(C)C` (stereo not given) [PINACIDIL ANHYDROUS] to `CC(NC1=NS(=O)(=O)c2cc(Cl)cnc2N1)C(C)(C)C` (stereo not given), the Contraction rises from 58.1% to 97.6%.

Compound `CC1=Nc2ccc(Cl)cc2S(=O)(=O)N1` [DIAZOXIDE] has a Contraction of 93.8%.

Organism: Rattus norvegicus
Assay: Effect on Oxytocin-Induced contractions of rat uterus at concentrations 10 uM
Format: functional
Details: not given
Summary of the method: as §2

For `CC(NC1=NS(=O)(=O)c2cccnc2N1)C(C)(C)C` (stereo not given), the Contraction was 93.8%.

Organism: Rattus norvegicus
Assay: Insulin secretion from rat pancreatic islets (RIS) in the presence of 16.7 mM glucose at 50 uM
Format: functional
Details: not given
Summary of the method: (§3)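 Collagenase-isolated islets from fed Wistar rats (180-220 g), in groups of 10. Preincubated 30 min at 37 °C in bicarbonate salt medium with 2.8 mM glucose and 0.5% albumin under O2/CO2. Then incubated 90 min at 37 °C with 16.7 mM glucose plus drug. Insulin was measured by radioimmunoassay against a rat insulin standard and reported as % residual release.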

First: CC(N/C(=N\C#N)Nc1ccncc1)C(C)(C)C (stereo not given) [PINACIDIL ANHYDROUS]
Second: CC(NC1=NS(=O)(=O)c2cccnc2N1)C(C)(C)C (stereo not given)
The RIS of the first is lower: 92.1% for the first, 98.9% for the second.

Compared with `C[C@@H](NC1=NS(=O)(=O)c2cc(Cl)cnc2N1)C1CCCCC1`, `CC(C)C(C)NC1=NS(=O)(=O)c2cc(Cl)cnc2N1` (stereo not given) is higher in RIS: 6.7% for the first, 59.3% for the second.

Going from `CC(NC1=NS(=O)(=O)c2cc(Cl)cnc2N1)C(C)(C)C` (stereo not given) to `CC1=Nc2ccc(Cl)cc2S(=O)(=O)N1` [DIAZOXIDE], the RIS falls from 41.5% to 28.8%.

Organism: Rattus norvegicus
Assay: Effect on contractile activity of 80 mM potassium-Depolarized rat aorta
Format: functional
Details: read-out: ED50 (the source's name)
Summary of the method: as §1

Compared with `CC(N/C(=N\C#N)Nc1ccncc1)C(C)(C)C` (stereo not given) [PINACIDIL ANHYDROUS], `CC(NC1=NS(=O)(=O)c2cccnc2N1)C(C)(C)C` (stereo not given) is higher in EC50: 16 µM for the first, over 300 µM for the second.

Compared with `C[C@@H](NC1=NS(=O)(=O)c2cc(Cl)cnc2N1)C1CCCCC1`, `CC(C)C(C)NC1=NS(=O)(=O)c2cc(Cl)cnc2N1` (stereo not given) is 4-fold higher in EC50: 12.3 µM for the first, 49.3 µM for the second.

Going from `CC(NC1=NS(=O)(=O)c2cc(Cl)cnc2N1)C(C)(C)C` (stereo not given) to `CC1=Nc2ccc(Cl)cc2S(=O)(=O)N1` [DIAZOXIDE], the EC50 rises from 33 µM to over 300 µM.

Organism: Rattus norvegicus
Assay: Effect on Insulin secretion from rat pancreatic islets (RIS) in the presence of 16.7 mM glucose at 10 uM
Format: functional
Details: not given
Summary of the method: as §3

Compared with `CC(N/C(=N\C#N)Nc1ccncc1)C(C)(C)C` (stereo not given) [PINACIDIL ANHYDROUS], `CC1=Nc2ccc(Cl)cc2S(=O)(=O)N1` [DIAZOXIDE] is lower in RIS: 96% for the first, 70% for the second.

`C[C@@H](NC1=NS(=O)(=O)c2cc(Cl)cnc2N1)C1CCCCC1` showed an RIS of 71.3%.

Organism: Rattus norvegicus
Assay: Effect on Oxytocin-Induced contractions of rat uterus at 100 uM
Format: functional
Details: not given
Summary of the method: as §2

`C[C@@H](NC1=NS(=O)(=O)c2cc(Cl)cnc2N1)C1CCCCC1` gave a Contraction of 22.9%.

Organism: Rattus norvegicus
Assay: Effect on Oxytocin-Induced contractions of rat uterus at 50 uM
Format: functional
Details: not given
Summary of the method: as §2

With `C[C@@H](NC1=NS(=O)(=O)c2cc(Cl)cnc2N1)C1CCCCC1` the Contraction was 50.9%.

Organism: Rattus norvegicus
Assay: Compound is evaluated for the effect on Oxytocin-Induced contractions of rat uterus at 50 uM
Format: functional
Details: not given
Summary of the method: as §2

First: CC(N/C(=N\C#N)Nc1ccncc1)C(C)(C)C (stereo not given) [PINACIDIL ANHYDROUS]
Second: CC(NC1=NS(=O)(=O)c2cc(Cl)cnc2N1)C(C)(C)C (stereo not given)
The Contraction of the first is lower: 35.5% for the first, 67.9% for the second.

Work on `CC1=Nc2ccc(Cl)cc2S(=O)(=O)N1` [DIAZOXIDE] yielded a Contraction of 76.3%.

Organism: Rattus norvegicus
Assay: Effect on Oxytocin-Induced contractions of rat uterus at 10 uM
Format: functional
Details: not given
Summary of the method: as §2

Compound `C[C@@H](NC1=NS(=O)(=O)c2cc(Cl)cnc2N1)C1CCCCC1` has a Contraction of 70.6%.

Organism: Rattus norvegicus
Assay: Effect on Oxytocin-Induced contractions of rat uterus at concentrations 50 uM
Format: functional
Details: not given
Summary of the method: as §2

For `CC(NC1=NS(=O)(=O)c2cccnc2N1)C(C)(C)C` (stereo not given), the Contraction was 68%.

Organism: Rattus norvegicus
Assay: Effect on contractile activity of 30 mM potassium-Depolarized rat aorta incubated in the absence of Glibenclamide
Format: functional
Details: read-out: ED50 (the source's name)
Summary of the method: as §1

Compared with `CC(N/C(=N\C#N)Nc1ccncc1)C(C)(C)C` (stereo not given) [PINACIDIL ANHYDROUS], `CC(NC1=NS(=O)(=O)c2cccnc2N1)C(C)(C)C` (stereo not given) is 50-fold higher in EC50: 0.2 µM for the first, 10.1 µM for the second.

Going from `C[C@@H](NC1=NS(=O)(=O)c2cc(Cl)cnc2N1)C1CCCCC1` to `CC(C)C(C)NC1=NS(=O)(=O)c2cc(Cl)cnc2N1` (stereo not given), the EC50 rises from 3.7 µM to 8.2 µM (2.2-fold).

First: CC(NC1=NS(=O)(=O)c2cc(Cl)cnc2N1)C(C)(C)C (stereo not given)
Second: CC1=Nc2ccc(Cl)cc2S(=O)(=O)N1 [DIAZOXIDE]
The EC50 of the first is 12-fold lower: 1.6 µM for the first, 19.5 µM for the second.
